Experimental data of several laboratories.
Protocols differ between the studies behind these lines.

SMILES | assay | system | conditions | measurement | result
C[C@]1(c2nc3c(C(N)=O)cccc3[nH]2)CCCN1 | – | male rhesus monkey, plasma | oral, 5 mg/kg, single dose | Vd/F | 38 L/kg
Cc1cccc(C(=O)n2ncc(=O)c3ccccc32)c1 | chemical stability | aqueous buffer | pH 7.3 | half-life | 1.9 h
CCc1ccc(Cc2cc([C@@H]3O[C@H](CO)[C@@H](O)[C@H](O)[C@H]3O)cc3c2CCC3)cc1 | – | male C57BL/6 mouse, plasma | oral, 1 mg/kg | bioavailability | 89%
Cc1cccc(C(=O)n2nc(Cl)c(=O)c3ccccc32)c1 | chemical stability | aqueous buffer | pH 7.3 | half-life | 0.642 h
O=C(N1CCC(CNS(=O)(=O)c2ccc(Cl)cc2)CC1)n1cncn1 | chemical stability, HPLC | aqueous buffer | 167 µM, pH 7.4 | half-life | 0.993 h
CC[C@H](C)[C@@H]1NC(=O)[C@@](C)(NC(=O)[C@H](CCCNC(=N)N)NC(=O)[C@H](CC(C)C)NC(=O)[C@@H](NC(=O)[C@H](CCC(N)=O)NC(=O)[C@H](CC(C)C)NC(C)=O)[C@@H](C)O)CCCC=CCCC[C@@](C)(C(=O)N[C@@H](CC(C)C)C(=O)N[C@@H](Cc2ccc3ccccc3c2)C(N)=O)NC(=O)[C@H](CCCNC(=N)N)NC(=O)[C@H](CCC(N)=O)NC1=O | – | male BALB/c mouse, plasma | intravenous, 10 mg/kg | AUC(0-t) | 233 µg·h/mL
N[C@@H](CSSC[C@H](N)C(=O)O)C(=O)O | – | Kunming mouse, plasma | oral, 100 mg/kg | bioavailability | 25.6%
O=C(ON1C(=O)CCC1=O)N1CCC(CNS(=O)(=O)c2ccc(Cl)cc2)CC1 | chemical stability, HPLC | aqueous buffer | 167 µM, pH 7.4 | half-life | 1.21 h
